# Compound activity: PubChem BioAssay, several laboratories
# Sampled rows, rich in hits. Any-hit rate of the full collection: about 4.1%.
# SMARCA2 activ = SMARCA2 (BRM) function activators, primary screen, cell-based, luminescence, high throughput; MG213 cells, MMTV-luciferase reporter, dexamethasone, overnight; 370,000 tested, 1% active; activation, % at 9.1 µM; in the data active = activation above about 7.8%;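 also: 0% = vehicle wells and 100% = reference activator wells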
# Tb MetRS inh = T. brucei MetRS inhibitors, primary screen, biochemical, luminescence; purified T. brucei MetRS, ATP depletion, Kinase-Glo luminescence; inhibition, % at 11.9 µM; methionyl-tRNA synthetase (Trypanosoma brucei brucei); 360,000 tested, 0.4% active;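 active = inhibition above a per-plate cutoff of the control wells' mean inhibition plus 3 SD, cut at about 5.5% in these data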;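 also: 0% = DMSO wells median and 100% = median of wells with control inhibitor compound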
#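 Material – parasite MetRS enzyme · Medium – HEPES-MgCl2-KCl buffer plus DTT, spermine, BSA, pyrophosphatase · Reagent – ATP, methionine and E. coli bulk tRNA substrates · Times – 15 min enzyme-compound preincubation, 2 h reaction, 10 min detection, 25 °C · Measured by – luminescence of leftover ATP · Evaluation – percent inhibition relative to median high and low control wells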
# TAG inh = inhibitors of triacylglycerol accumulation, primary screen, cell-based, uHTS, fluorescence, H9c2. H9c2 cells, Nile Red lipid (TAG) fluorescence; cells loaded with 200 µM oleic acid. inhibition, % at 12.5 µM. 230,000 tested, 0.66% active. AID 651582, 2012;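 active = pattern-corrected inhibition of lipid staining of at least 50% with the nuclear-stain viability signal not falling by more than 50%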;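 also: 0% = DMSO wells and 100% = triacsin C control wells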
# Efflux pump mplx = inhibitors of Candida efflux pumps in yeast, primary screen, S. cerevisiae, Nile Red, multiplex; S. cerevisiae Candida pump triplex; inhibition, % at 10 µM; 330,000 tested, 0.44% active; AID 485275, 2010;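 active = plate passing quality check with inhibition over a set limit, or well fluorescence over plate mean plus 4 SD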;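 also: Nile Red retained in pooled yeast measured as flow cytometry median fluorescence; 0% = buffer negative control and 100% = Enniatin B positive control; higher means more Nile Red kept so more efflux inhibition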
# AHR act = AHR activators, primary screen, cell-based, luminescence, luciferase reporter, human | Aryl hydrocarbon receptor (Homo sapiens), P35869 | AID 2796, 2010 | activation, % at 5 µM | AHR-responsive luciferase reporter cells | 320,000 tested, 2.5% active; in the data active = activation above about 47%;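 also: 0% = vehicle wells and 100% = reference agonist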
# TbMetRS confirm = T. brucei MetRS inhibitors, confirmation, biochemical, luminescence; shares compounds with Tb MetRS inh; T. brucei MetRS enzyme, luminescence (ATP depletion); inhibition, % at 11.9 µM; 1,400 tested, 93% active; AID 624412, 2012; in the data active = inhibition above about 7%
# Jurkat tox = Jurkat T cell cytotoxicity, cytotoxicity control for T. brucei MetRS inhibitor project, luminescence, high throughput; shares compounds with Tb MetRS inh; Jurkat cells viability, ATP luminescence; inhibition, % at 8.3 µM; 1,400 tested, 12% active; AID 624413, 2012; in the data active = inhibition above about 15%;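 also: 0% = vehicle and 100% = reference inhibitor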
# TbMetRS FP orth = T. brucei MetRS inhibitors, orthogonal assay for T. brucei MetRS inhibitor project, biochemical, fluorescence polarization; inhibition, % at 11.9 µM; purified T. brucei MetRS; 1,400 tested, 44% active; AID 651607, 2012; shares compounds with Tb MetRS inh; in the data active = inhibition above about 17%;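 also: 0% = vehicle wells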
# Starred values were filed as active, the others as inactive; . = no result given.
SMILES,SMARCA2 activ,Tb MetRS inh,TAG inh,Efflux pump mplx,AHR act,TbMetRS confirm,Jurkat tox,TbMetRS FP orth
Nc1nc2c(ncn2[C@@H]2O[C@H](C(=O)NCC(F)(F)F)[C@@H](O)[C@H]2O)c(=O)[nH]1,-2,.,.,.,.,.,.,.
COc1ccccc1NS(=O)(=O)c1cccc(NC(=O)Nc2ccc(Cl)cc2)c1,-6,51*,-51,0,18,78*,4,103*
COc1ccc(S[C@]2(C(=O)N3CCCC3)CC(=O)N(P(=O)(OC)OC)[C@@H]2c2ccc(OC)cc2)cc1,-5,.,.,.,.,.,.,.
C=CCNc1ncnc2c1[nH]c1ccccc12,-1,21*,4,0,28,35*,14,15
Cn1c(Cc2cccs2)nnc1SCC(=O)Nc1ccc2c(c1)OCCO2,-2,.,.,.,.,.,.,.
CN1CCN(C(=O)c2ccc(COc3ccc(Cl)cc3Cl)cc2)CC1,-2,9.9*,.,0,-3,19*,8,2
O=S(=O)(c1ccc2nc(COc3ccc(Cl)cc3Cl)[nH]c2c1)N1CCOCC1,-1,12*,.,0,22,21*,9,14
Cc1cc(=O)c2c(C)nn(-c3ccccc3)c2[nH]1,0,-1,-9,0,0,.,.,.
COc1ccc(C#Cc2c(-c3ccc(OC)cc3)oc3ccc(-c4ccc(OC)cc4)cc23)cc1,0,0,2,0,1,.,.,.
O=C(COc1nsnc1N1CCOCC1)Nc1ccc(Br)cc1,1,20*,.,0,18,43*,1,25*
Cc1cc(OCCCn2ccnc2)cc(C)c1Cl,-1,0,.,0,41,.,.,.
c1ccc(CN2CCC(CNc3ncnc4ccccc34)C2)cc1 (stereo unspecified),-5,6.2*,-8,.,.,28*,27*,16
COc1ccc(/C(N)=N/OC(=O)c2cccc([N+](=O)[O-])c2)cc1,3,0,13,0,12,.,.,.
CCOC(=O)Cc1c(C)nc2c(-c3ccc(Cl)cc3)c(C)[nH]n2c1=O,0,0,.,0,5,.,.,.
O=C1CN(C(=O)c2ccc(Br)o2)C(c2ccc(F)cc2)c2cc(Cl)ccc2N1 (stereo unspecified),-5,1,-28,0,27,.,.,.
Cc1ccc(C(=O)N/C(=C\c2cccnc2)c2nc3ccccc3[nH]2)cc1,0,15*,.,0,18,35*,-4,11
O=C(COc1ccc(Br)cc1)NNC(=O)c1ccc(-n2cncn2)c([N+](=O)[O-])c1,3,20*,-2,0,3,54*,1,23*
O=C(CSc1nnc(CCc2nc3ccccc3[nH]2)n1-c1ccccc1)NCc1ccccc1,0,6.2*,7,0,0,9.2*,5,-2
NC(=S)n1[nH]c(-c2ccc([N+](=O)[O-])cc2)c(N=Nc2cccc(Cl)c2)c1=O,-2,-1,0,.,.,.,.,.
O=C(Cn1c(-c2cncs2)nc2ccccc21)NCc1cccs1,-7,.,.,.,.,.,.,.
O=C(Cc1ccc(Br)cc1)NNC(=O)Nc1ccc(Cl)cc1,-4,17*,.,0,4,24*,5,17*
O=S1(=O)N[C@@H](Cc2ccccc2)COc2cc(N3CCOCC3)ccc21,0,.,.,.,.,.,.,.
O=C(CSc1nnc(COc2ccccc2)n1-c1ccccc1)Nc1ccc2c(c1)OCCO2,-4,.,.,.,.,.,.,.
CC(=O)c1ccc(N2CCN(C(=O)CCCn3c(=O)[nH]c4ccc(Br)cc4c3=O)CC2)cc1,-2,84*,-20,0,1,104*,4,87*
